Laboratory results taken from ChEMBL document CHEMBL3102784, “Salicylanilide diethyl phosphates: synthesis, antimicrobial activity and cytotoxicity” (Bioorg Med Chem, 2014).
≈ marks a conversion by molar mass, not a printed value. Calls of active or inactive are those of the source. The calls are words filed in the database; no cut-off is given here.

Tests used:
Klebsiella pneumoniae [1] = experiment: Antibacterial activity against ESBL-positive Klebsiella pneumoniae J 14368/08 at 500 micromol/L after 24 to 48 hrs by broth microdilution method; format: functional, organism-based
Procedure, shortened: (§1)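 Broth microdilution in Mueller–Hinton broth, compounds dissolved in DMSO, tested over a dilution series from 500 downward. MIC taken as ≥95% growth reduction (IC95) versus drug-free control. Benzylpenicillin comparator. Readings at 24 and 48 h.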

Staphylococcus aureus [2] = experiment: Antibacterial activity against methicillin-resistant Staphylococcus aureus H 5996/08 after 48 hrs by broth microdilution method; format: functional; details: H 5996/08, 48 h; procedure, shortened: as §1
Pichia kudriavzevii [3] = experiment: Antifungal activity against Candida krusei E28 after 24 hrs by broth microdilution method; format: functional; details: E28, 24 h
Procedure, shortened: (§2)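 Broth microdilution in RPMI 1640 with glutamine, fluconazole as reference. For yeasts, MIC is ≥80% growth reduction (IC80) versus control. For filamentous fungi, the value is expressed as IC50. Readings at 24 and 48 h.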

Aspergillus fumigatus [4] = experiment: Antifungal activity against Aspergillus fumigatus 231 after 48 hrs by broth microdilution method; format: functional; details: Aspergillus fumigatus, 231, 48 h; procedure, shortened: as §2
Mycobacterium avium [5] = experiment: Antimycobacterial activity against isoniazid, rifampicin, ethambutol and ofloxacin-resistant Mycobacterium avium My 330/88 after 21 days; format: functional; details: My 330/88, 504 h
Procedure, shortened: (§3)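 Micromethod MIC in Šula's semisynthetic medium at 37 °C. Compounds added in DMSO at 1000 down to 0.032 µmol/L. Isoniazid standard in sterile water at 0.5–250 µmol/L. Inocula: H37Rv 10^3, M. avium 10^5, M. kansasii 10^4. Read at 14 and 21 d, plus 7 d for M. kansasii.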

Mycobacterium kansasii [6] = experiment: Antimycobacterial activity against Mycobacterium kansasii 6509/96 after 7 days; format: functional; details: 6509/96, 168 h; procedure, shortened: as §3
Pichia kudriavzevii [7] = experiment: Antifungal activity against Candida krusei E28 after 48 hrs by broth microdilution method; format: functional; details: E28, 48 h; procedure, shortened: as §2
Lichtheimia corymbifera [8] = experiment: Antifungal activity against Absidia corymbifera 272 after 24 hrs by broth microdilution method; format: functional; details: Lichtheimia corymbifera, 272, 24 h; procedure, shortened: as §2
[9] = system: Staphylococcus epidermidis; experiment: Antibacterial activity against Staphylococcus epidermidis H 6966/08 after 24 hrs by broth microdilution method; format: functional; details: H 6966/08, 24 h; procedure, shortened: as §1
Mycobacterium kansasii [10] = experiment: Antimycobacterial activity against Mycobacterium kansasii My 235/80 after 7 days; format: functional; details: My 235/80, 168 h; procedure, shortened: as §3
HepG2 = experiment: Cytotoxicity against human HepG2 cells after 24 hrs by CellTiter assay; format: cell-based; details: HepG2, 24 h
Procedure, shortened: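 HepG2 cells (passage 27–33) in MEM with 10% FBS, L-glutamine and NEAA, seeded at 1×10^4 per well. Treated next day with compounds at 0.1–100 µM (or 0.1–25 µmol/L), triplicates, <1% DMSO, for 24 h at 37 °C, 5% CO2. MTS reagent added for 2 h, absorbance read at 490 nm. IC50 taken against untreated (100%) and 10% DMSO (0%) controls.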

Escherichia coli = experiment: Antibacterial activity against Escherichia coli CCM 4517 at 500 micromol/L after 24 to 48 hrs by broth microdilution method; format: functional, organism-based; procedure, shortened: as §1
[11] = system: Staphylococcus epidermidis; experiment: Antibacterial activity against Staphylococcus epidermidis H 6966/08 after 48 hrs by broth microdilution method; format: functional; details: H 6966/08, 48 h; procedure, shortened: as §1
Aspergillus fumigatus [12] = experiment: Antifungal activity against Aspergillus fumigatus 231 after 24 hrs by broth microdilution method; format: functional; details: Aspergillus fumigatus, 231, 24 h; procedure, shortened: as §2
Pseudomonas aeruginosa = experiment: Antibacterial activity against Pseudomonas aeruginosa CCM 1961 at 500 micromol/L after 24 to 48 hrs by broth microdilution method; format: functional, organism-based; procedure, shortened: as §1
Staphylococcus aureus [13] = experiment: Antibacterial activity against Staphylococcus aureus CCM 4516/08 after 24 hrs by broth microdilution method; format: functional; details: CCM 4516/08, 24 h; procedure, shortened: as §1
Trichosporon asahii [14] = experiment: Antifungal activity against Trichosporon asahii 1188 after 48 hrs by broth microdilution method; format: functional; details: Trichosporon asahii, 1188, 48 h; procedure, shortened: as §2
Candida albicans [15] = experiment: Antifungal activity against Candida albicans ATCC 44859 after 48 hrs by broth microdilution method; format: functional; details: ATCC 44859, 48 h; procedure, shortened: as §2
Mycobacterium kansasii [16] = experiment: Antimycobacterial activity against Mycobacterium kansasii My 235/80 after 14 days; format: functional; details: My 235/80, 336 h; procedure, shortened: as §3
[17] = system: Mycobacterium tuberculosis; experiment: Antimycobacterial activity against Mycobacterium tuberculosis H37Rv My 331/88 after 21 days; format: functional; details: H37Rv My 331/88, 504 h; procedure, shortened: as §3
Trichosporon asahii [18] = experiment: Antifungal activity against Trichosporon asahii 1188 after 24 hrs by broth microdilution method; format: functional; details: Trichosporon asahii, 1188, 24 h; procedure, shortened: as §2
Mycobacterium kansasii [19] = experiment: Antimycobacterial activity against Mycobacterium kansasii 6509/96 after 14 days; format: functional; details: 6509/96, 336 h; procedure, shortened: as §3
Staphylococcus aureus [20] = experiment: Antibacterial activity against Staphylococcus aureus CCM 4516/08 after 48 hrs by broth microdilution method; format: functional; details: CCM 4516/08, 48 h; procedure, shortened: as §1
Staphylococcus aureus [21] = experiment: Antibacterial activity against methicillin-resistant Staphylococcus aureus H 5996/08 after 24 hrs by broth microdilution method; format: functional; details: H 5996/08, 24 h; procedure, shortened: as §1
Lichtheimia corymbifera [22] = experiment: Antifungal activity against Absidia corymbifera 272 after 48 hrs by broth microdilution method; format: functional; details: Lichtheimia corymbifera, 272, 48 h; procedure, shortened: as §2
Candida albicans [23] = experiment: Antifungal activity against Candida albicans ATCC 44859 after 24 hrs by broth microdilution method; format: functional; details: ATCC 44859, 24 h; procedure, shortened: as §2
Mycobacterium kansasii [24] = experiment: Antimycobacterial activity against Mycobacterium kansasii 6509/96 after 21 days; format: functional; details: 6509/96, 504 h; procedure, shortened: as §3
[25] = system: Trichophyton mentagrophytes; experiment: Antifungal activity against Trichophyton mentagrophytes 445 after 120 hrs by broth microdilution method; format: functional; details: Trichophyton mentagrophytes, 445, 120 h
Procedure, shortened: (§4)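 Filamentous dermatophyte tested by broth microdilution in RPMI 1640 with glutamine, fluconazole as reference. Value expressed as IC50 relative to growth control. Read at 72 and 120 h.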

Enterococcus sp. = experiment: Antibacterial activity against Enterococcus sp. J 14365/08 at 500 micromol/L after 24 to 48 hrs by broth microdilution method; format: functional, organism-based; procedure, shortened: as §1
Nakaseomyces glabratus = experiment: Antifungal activity against Candida glabrata 20/I at 500 micromol/L after 24 to 48 hrs by broth microdilution method; format: functional, organism-based; procedure, shortened: as §2
Klebsiella pneumoniae [26] = experiment: Antibacterial activity against Klebsiella pneumoniae D 11750/08 at 500 micromol/L after 24 to 48 hrs by broth microdilution method; format: functional, organism-based; procedure, shortened: as §1
Mycobacterium avium [27] = experiment: Antimycobacterial activity against isoniazid, rifampicin, ethambutol and ofloxacin-resistant Mycobacterium avium My 330/88 after 14 days; format: functional; details: My 330/88, 336 h; procedure, shortened: as §3
[28] = system: Trichophyton mentagrophytes; experiment: Antifungal activity against Trichophyton mentagrophytes 445 after 72 hrs by broth microdilution method; format: functional; details: Trichophyton mentagrophytes, 445, 72 h; procedure, shortened: as §4
[29] = system: Mycobacterium tuberculosis; experiment: Antimycobacterial activity against Mycobacterium tuberculosis H37Rv My 331/88 after 14 days; format: functional; details: H37Rv My 331/88, 336 h; procedure, shortened: as §3
Mycobacterium kansasii [30] = experiment: Antimycobacterial activity against Mycobacterium kansasii My 235/80 after 21 days; format: functional; details: My 235/80, 504 h; procedure, shortened: as §3
Candida tropicalis = experiment: Antifungal activity against Candida tropicalis 156 at 500 micromol/L after 24 to 48 hrs by broth microdilution method; format: functional, organism-based; procedure, shortened: as §2

Row | Compound | Activity (Klebsiella pneumoniae [1]) | MIC95 (Staphylococcus aureus [2]) [µM] | MIC80 (Pichia kudriavzevii [3]) [µM] | MIC50 (Aspergillus fumigatus [4]) [µM] | MIC (Mycobacterium avium [5]) [µM] | MIC (Mycobacterium kansasii [6]) [µM] | MIC80 (Pichia kudriavzevii [7]) [µM] | MIC50 (Lichtheimia corymbifera [8]) [µM] | MIC95 [9] [µM] | MIC (Mycobacterium kansasii [10]) [µM] | IC50 (HepG2) [µM] | Activity (Escherichia coli) | MIC95 [11] [µM] | MIC50 (Aspergillus fumigatus [12]) [µM] | Activity (Pseudomonas aeruginosa) | MIC95 (Staphylococcus aureus [13]) [µM] | MIC80 (Trichosporon asahii [14]) [µM] | MIC80 (Candida albicans [15]) [µM] | MIC (Mycobacterium kansasii [16]) [µM] | MIC [17] [µM] | further results
1 | CCOP(=O)(OCC)Oc1ccc(Br)cc1C(=O)Nc1cccc(F)c1 | inactive | 250 (≈ 112 µg/mL) | > 500 | > 500 | 32 (≈ 14.3 µg/mL) | 8 (≈ 3.57 µg/mL) | > 500 | > 500 | 250 (≈ 112 µg/mL) | 8 (≈ 3.57 µg/mL) | 5.54 | inactive | 250 (≈ 112 µg/mL) | > 500 | inactive | 125 (≈ 55.8 µg/mL) | > 500 | > 500 | 16 (≈ 7.14 µg/mL) | 8 (≈ 3.57 µg/mL) | MIC80 (Trichosporon asahii [18]): > 500 µM; MIC (Mycobacterium kansasii [19]): 16 µM (≈ 7.14 µg/mL); MIC95 (Staphylococcus aureus [20]): 250 µM (≈ 112 µg/mL); MIC95 (Staphylococcus aureus [21]): 250 µM (≈ 112 µg/mL); MIC50 (Lichtheimia corymbifera [22]): > 500 µM; MIC80 (Candida albicans [23]): > 500 µM; MIC (Mycobacterium kansasii [24]): 16 µM (≈ 7.14 µg/mL); MIC50 [25]: 62.5 µM (≈ 27.9 µg/mL); Activity (Enterococcus sp.): inactive; Activity (Nakaseomyces glabratus): inactive; Activity (Klebsiella pneumoniae [26]): inactive; MIC (Mycobacterium avium [27]): 32 µM (≈ 14.3 µg/mL); MIC50 [28]: 62.5 µM (≈ 27.9 µg/mL); MIC [29]: 8 µM (≈ 3.57 µg/mL); MIC (Mycobacterium kansasii [30]): 16 µM (≈ 7.14 µg/mL); Activity (Candida tropicalis): inactive
2 | CCOP(=O)(OCC)Oc1cc(Cl)ccc1C(=O)Nc1cccc(Br)c1 | inactive | 500 (≈ 231 µg/mL) | > 500 | > 500 | 16 (≈ 7.4 µg/mL) | 8 (≈ 3.7 µg/mL) | > 500 | > 500 | 125 (≈ 57.8 µg/mL) | 4 (≈ 1.85 µg/mL) | 8.07 | inactive | 250 (≈ 116 µg/mL) | > 500 | inactive | 125 (≈ 57.8 µg/mL) | > 500 | > 500 | 8 (≈ 3.7 µg/mL) | 4 (≈ 1.85 µg/mL) | MIC80 (Trichosporon asahii [18]): > 500 µM; MIC (Mycobacterium kansasii [19]): 8 µM (≈ 3.7 µg/mL); MIC95 (Staphylococcus aureus [20]): 500 µM (≈ 231 µg/mL); MIC95 (Staphylococcus aureus [21]): 250 µM (≈ 116 µg/mL); MIC50 (Lichtheimia corymbifera [22]): > 500 µM; MIC80 (Candida albicans [23]): > 500 µM; MIC (Mycobacterium kansasii [24]): 8 µM (≈ 3.7 µg/mL); MIC50 [25]: > 500 µM; Activity (Enterococcus sp.): inactive; Activity (Nakaseomyces glabratus): inactive; Activity (Klebsiella pneumoniae [26]): inactive; MIC (Mycobacterium avium [27]): 16 µM (≈ 7.4 µg/mL); MIC50 [28]: > 500 µM; MIC [29]: 4 µM (≈ 1.85 µg/mL); MIC (Mycobacterium kansasii [30]): 8 µM (≈ 3.7 µg/mL); Activity (Candida tropicalis): inactive
3 | CCOP(=O)(OCC)Oc1cc(Cl)ccc1C(=O)Nc1ccc(Cl)c(Cl)c1 | inactive | > 500 | > 500 | > 500 | 16 (≈ 7.24 µg/mL) | 4 (≈ 1.81 µg/mL) | > 500 | > 500 | 250 (≈ 113 µg/mL) | 2 (≈ 0.905 µg/mL) | 1.92 | inactive | > 500 | > 500 | inactive | 500 (≈ 226 µg/mL) | > 500 | > 500 | 4 (≈ 1.81 µg/mL) | 4 (≈ 1.81 µg/mL) | MIC80 (Trichosporon asahii [18]): > 500 µM; MIC (Mycobacterium kansasii [19]): 4 µM (≈ 1.81 µg/mL); MIC95 (Staphylococcus aureus [20]): > 500 µM; MIC95 (Staphylococcus aureus [21]): 500 µM (≈ 226 µg/mL); MIC50 (Lichtheimia corymbifera [22]): > 500 µM; MIC80 (Candida albicans [23]): > 500 µM; MIC (Mycobacterium kansasii [24]): 4 µM (≈ 1.81 µg/mL); MIC50 [25]: 7.81 µM (≈ 3.54 µg/mL); Activity (Enterococcus sp.): inactive; Activity (Nakaseomyces glabratus): inactive; Activity (Klebsiella pneumoniae [26]): inactive; MIC (Mycobacterium avium [27]): 16 µM (≈ 7.24 µg/mL); MIC50 [28]: 7.81 µM (≈ 3.54 µg/mL); MIC [29]: 4 µM (≈ 1.81 µg/mL); MIC (Mycobacterium kansasii [30]): 4 µM (≈ 1.81 µg/mL); Activity (Candida tropicalis): inactive
